The nature of series [1]: Antiproliferative activity against human Skin fibroblasts incubated for 48 hrs by […] dye staining based assay. To be noted: Skin fibroblast. A digest of the protocol:
(§1)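 Cells were grown per ECACC recommendations and seeded in triplicate at 2 × 10³ (HCT-116) or 4 × 10³ (other lines) per well. After 24 h attachment, they were exposed 48 h to increasing concentrations of 0.1 to 25. Cells were then fixed in cold 90% ethanol/5% acetic acid, nuclei were Hoechst-stained, and nuclei were counted by automated imaging.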

Series [2] deals with Caco-2. Briefly: Antiproliferative activity against human Caco2 cells assessed as cell diminution incubated for 48 hrs by […] dye staining based assay. The series is classed as functional. A digest of the protocol:
as §1

The target in series [3] is PI3-kinase p110-alpha/p85-alpha (Homo sapiens, UniProt P42336). Briefly: Inhibition of PI3K p110alpha/p85alpha by fluorescence based immunoassay. The series is classed as protein-complex assay. A digest of the protocol:
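ADAPTA TR-FRET ADP-detection kinase assay. Detection used 6 nM Eu-anti-ADP antibody, 12 nM Alexa647-ADP tracer and 30 mM EDTA for 30 min. Read-out was excitation 340 nm with 665/615 nm emission ratio, converted to % conversion via an ATP–ADP titration curve.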

The target of series [4] is Dual specificity tyrosine-phosphorylation-regulated kinase 1A (Rattus norvegicus, UniProt Q63470). Briefly: Inhibition of rat recombinant GST-tagged DYRK1A expressed in Escherichia coli using myelin basic protein substrate.
Series [5] concerns Huh-7. Briefly: Antiproliferative activity against human HuH7 cells incubated for 48 hrs by […] dye staining based assay. To be noted: Huh-7, 48 h. In kind it is functional, cell-based. Put shortly: (§2)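 After 24 h attachment, they were exposed 48 h to increasing concentrations of 0.1 to 25. Cells were then fixed in cold 90% ethanol/5% acetic acid, nuclei were Hoechst-stained, and nuclei were counted by automated imaging.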

Series [6] is described as follows: Antiproliferative activity against human Skin fibroblasts assessed as cell diminution incubated for 48 hrs by […] dye staining based assay. The conditions noted are these: skin fibroblast. A digest of the protocol: as §1
Series [7] deals with HCT-116. Briefly: Antiproliferative activity against human HCT116 cells incubated for 48 hrs by […] dye staining based assay. In kind it is functional, cell-based. To be noted: HCT-116, 48 h. A digest of the protocol:
as §1

For series [8], the target named is Cyclin-dependent kinase 5/CDK5 activator 1 (Homo sapiens, UniProt Q00535). Briefly: Inhibition of human recombinant CDK5/P25 using myelin basic protein substrate. The series is classed as protein-complex assay.
Sequence of Cyclin-dependent kinase 5/CDK5 activator 1 (Q00535 whole entry): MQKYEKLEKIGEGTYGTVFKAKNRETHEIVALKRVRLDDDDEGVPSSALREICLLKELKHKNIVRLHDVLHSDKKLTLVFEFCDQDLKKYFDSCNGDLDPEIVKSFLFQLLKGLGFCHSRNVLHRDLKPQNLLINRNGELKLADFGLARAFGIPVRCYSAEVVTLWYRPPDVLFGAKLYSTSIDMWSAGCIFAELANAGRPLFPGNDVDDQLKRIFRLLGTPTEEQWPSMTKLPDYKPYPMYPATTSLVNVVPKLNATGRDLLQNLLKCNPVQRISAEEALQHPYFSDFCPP
Sequence of Cyclin-dependent kinase 5/CDK5 activator 1 (Q15078 whole entry, further chain): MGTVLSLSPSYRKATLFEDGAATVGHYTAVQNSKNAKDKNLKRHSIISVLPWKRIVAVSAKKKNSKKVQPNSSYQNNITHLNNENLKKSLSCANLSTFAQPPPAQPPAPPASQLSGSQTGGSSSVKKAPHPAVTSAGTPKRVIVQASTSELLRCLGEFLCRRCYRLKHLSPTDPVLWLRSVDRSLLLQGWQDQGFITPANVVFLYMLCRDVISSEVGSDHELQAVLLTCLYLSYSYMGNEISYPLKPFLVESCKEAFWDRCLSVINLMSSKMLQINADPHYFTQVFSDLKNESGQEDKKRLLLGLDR
In series [9] the test system is PC-3. Briefly: Antiproliferative activity against human PC3 cells assessed as cell diminution incubated for 48 hrs by […] dye staining based assay. The series is classed as functional. Put shortly: as §1
The test system of series [10] is MDA-MB-231. Briefly: Antiproliferative activity against human MDA-MB-231 cells incubated for 48 hrs by […] dye staining based assay. The series is classed as functional, cell-based. To be noted: MDA-MB-231, 48 h. A digest of the protocol:
as §2

Series [11] deals with Caco-2. Briefly: Antiproliferative activity against human Caco2 cells incubated for 48 hrs by […] dye staining based assay. The series is classed as functional, cell-based. The conditions noted are these: Caco-2, 48 h. Put shortly:
as §2

For series [12], the system named is PC-3. Briefly: Antiproliferative activity against human PC3 cells incubated for 48 hrs by […] dye staining based assay. The series is classed as functional, cell-based. To be noted: PC-3, 48 h. Put shortly:
as §1

Series [13] deals with NCI-H727. Briefly: Antiproliferative activity against human NCI-H727 cells incubated for 48 hrs by […] dye staining based assay. To be noted: NCI-H727, 48 h. In kind it is functional, cell-based. Put shortly:
as §1

Series [14] relates to NCI-H727. Briefly: Antiproliferative activity against human NCI-H727 cells assessed as cell diminution incubated for 48 hrs by […] dye staining based assay. The series is classed as functional. A digest of the protocol: as §1
Series [15] deals with Huh-7. Briefly: Antiproliferative activity against human HuH7 cells assessed as cell diminution incubated for 48 hrs by […] dye staining based assay. In kind it is functional. A digest of the protocol:
as §1

Sequence of PI3-kinase p110-alpha/p85-alpha (P27986 whole entry): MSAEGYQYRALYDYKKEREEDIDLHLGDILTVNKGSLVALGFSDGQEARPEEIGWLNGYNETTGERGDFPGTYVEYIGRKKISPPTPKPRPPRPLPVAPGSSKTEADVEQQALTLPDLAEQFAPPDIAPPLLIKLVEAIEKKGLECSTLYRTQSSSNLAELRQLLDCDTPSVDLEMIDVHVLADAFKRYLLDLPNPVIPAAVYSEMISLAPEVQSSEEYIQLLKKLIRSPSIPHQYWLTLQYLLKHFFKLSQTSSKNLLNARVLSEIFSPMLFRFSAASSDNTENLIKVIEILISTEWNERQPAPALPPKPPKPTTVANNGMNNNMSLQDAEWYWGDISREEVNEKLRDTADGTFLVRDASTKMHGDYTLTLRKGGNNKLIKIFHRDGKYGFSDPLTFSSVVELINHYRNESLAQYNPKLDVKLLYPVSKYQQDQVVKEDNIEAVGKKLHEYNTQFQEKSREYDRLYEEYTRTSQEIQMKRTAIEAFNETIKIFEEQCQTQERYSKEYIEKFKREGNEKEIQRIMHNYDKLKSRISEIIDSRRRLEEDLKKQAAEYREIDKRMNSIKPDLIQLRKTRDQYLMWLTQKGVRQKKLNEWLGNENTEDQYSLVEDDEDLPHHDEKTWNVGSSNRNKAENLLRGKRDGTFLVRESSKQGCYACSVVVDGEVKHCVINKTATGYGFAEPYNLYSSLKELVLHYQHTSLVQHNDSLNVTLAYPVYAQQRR
Sequence of PI3-kinase p110-alpha/p85-alpha (P42336 whole entry): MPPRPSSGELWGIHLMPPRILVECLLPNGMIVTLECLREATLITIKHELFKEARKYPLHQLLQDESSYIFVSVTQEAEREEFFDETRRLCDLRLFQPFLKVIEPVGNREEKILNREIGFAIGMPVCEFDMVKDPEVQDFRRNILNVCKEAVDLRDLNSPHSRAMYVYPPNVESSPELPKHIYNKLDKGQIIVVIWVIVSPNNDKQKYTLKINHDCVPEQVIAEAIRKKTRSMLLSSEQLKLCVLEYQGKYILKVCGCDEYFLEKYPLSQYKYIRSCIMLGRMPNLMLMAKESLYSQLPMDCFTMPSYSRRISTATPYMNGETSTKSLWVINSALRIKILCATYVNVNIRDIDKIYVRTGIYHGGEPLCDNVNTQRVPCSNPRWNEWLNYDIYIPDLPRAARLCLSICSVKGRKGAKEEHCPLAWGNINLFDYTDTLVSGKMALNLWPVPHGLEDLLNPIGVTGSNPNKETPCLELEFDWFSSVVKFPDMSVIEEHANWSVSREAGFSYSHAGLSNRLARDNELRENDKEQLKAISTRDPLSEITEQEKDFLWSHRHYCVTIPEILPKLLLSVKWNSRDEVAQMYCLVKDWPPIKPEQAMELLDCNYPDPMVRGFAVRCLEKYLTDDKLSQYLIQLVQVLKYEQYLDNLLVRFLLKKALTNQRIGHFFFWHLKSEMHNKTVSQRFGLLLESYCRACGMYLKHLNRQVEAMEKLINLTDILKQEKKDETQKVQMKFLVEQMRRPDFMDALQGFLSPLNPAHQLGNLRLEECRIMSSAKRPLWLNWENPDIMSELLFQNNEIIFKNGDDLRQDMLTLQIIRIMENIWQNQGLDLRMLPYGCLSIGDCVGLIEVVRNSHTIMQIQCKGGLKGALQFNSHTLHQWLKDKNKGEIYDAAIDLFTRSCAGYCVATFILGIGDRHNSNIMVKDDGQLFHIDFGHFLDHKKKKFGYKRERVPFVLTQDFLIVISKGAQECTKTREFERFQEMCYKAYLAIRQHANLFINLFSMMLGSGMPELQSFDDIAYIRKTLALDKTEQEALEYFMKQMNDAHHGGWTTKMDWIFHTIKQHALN

Usually IC50 stands for the concentration at which inhibition is half-maximal. As to `COc1ccc2c(c1)c1c(C)n[nH]c(=O)c1n2Cc1cccc([N+](=O)[O-])c1`, the IC50 in series [1] was 2000 nM; in series [3], 1800 nM; in series [4], over 10000 nM; in series [5] it was 1500 nM; in [7] it was 4000 nM; in series [8], over 10000 nM. In addition, the IC50 amounted to 4000 nM in [10], 5000 nM in series [11], 2500 nM in [12] and 4000 nM in series [13]. For the same compound, the Activity in [2], in [6] and in series [9] was 50% throughout.

For `COc1ccc2c(c1)c1c(C)n[nH]c(=O)c1n2Cc1ccc(C#N)cc1`, the IC50 is 5000 nM in [1]; 2900 nM in [3]; over 10000 nM in [4]; 2000 nM in series [5]; 4000 nM in [7]; over 10000 nM in series [8]. Moreover, the IC50 in series [10] was 2000 nM; in series [11], 6000 nM; in series [12] it was 2000 nM; in [13], 2000 nM. Further, the Activity in series [9] was 50%.

In the case of `Oc1cccc(-c2nc(N3CCOCC3)c3oc4ncccc4c3n2)c1` [PI-103], the IC50 in series [1] was 1500 nM; in series [5] it was 1500 nM; in series [7] it was 1000 nM; in [10], 15000 nM; in series [11], 900 nM; in series [12], 1500 nM. Moreover, the IC50 in [13] was 3000 nM. The Activity in [14] amounted to 30%; in [15], 40%; in series [6], 30%.

These data come from ChEMBL document CHEMBL2086312, “Synthesis and biological evaluation of new 5-benzylated 4-oxo-3,4-dihydro-5H-pyridazino[4,5-b]indoles as PI3Kα inhibitors” (Eur J Med Chem, 2012).
